Publication PMC4065302 (Diabetes Therapy, 2014)

How the values were obtained:
[1] = Serum IAsp and IDeg pharmacokinetics; assay type: in vivo, human
Procedure, shortened: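 Subcutaneous abdominal dosing in T1DM subjects: insulin degludec 0.42 U/kg daily Days 1–5, insulin degludec/insulin aspart 0.6 U/kg on Day 6. Aspart was sampled predose to 12 h on Day 6. Degludec was sampled predose on Days 1–5, then to 48 h, plus 72, 96 and 120 h. Serum levels were measured by validated analyte-specific ELISAs; full analysis set n = 22.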

[2] = acidic pH; no reference given; cited from earlier work
[3] = test system: subjects with type 1 diabetes mellitus; test: Safety and tolerability monitoring; assay type: in vivo, human; conditions: 22 subjects
Procedure, shortened: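 Adults 18–65 y with T1DM on insulin ≥12 months. Regimen: insulin degludec 0.42 U/kg s.c. once daily (~8 p.m.) Days 1–5, then single insulin degludec/insulin aspart 0.6 U/kg s.c. on Day 6, with bolus insulin aspart as needed. Monitored: treatment-emergent AEs, confirmed hypoglycemia (severe per ADA, or plasma glucose <3.1 mmol/L or blood glucose <2.8 mmol/L), physical exam, vital signs, ECG, labs. Summarized descriptively.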

[4] = cited from earlier work
[5] = while IDeg steady state was being attained (Days 1-5)

insulin aspart [IAsp]
AUCIAsp,0–12h (total serum exposure of IAsp in IDegAsp) ([1]; mean, n = 22, serum, ELISA, IDegAsp 0.6 U/kg s.c. (0.18 U/kg IAsp), Day 6): 1,087 pmol h/L | t max,IAsp ([1]; median, n = 22, serum, ELISA, IDegAsp 0.6 U/kg s.c., Day 6): 1.33 h

Insulin glargine
pH at which soluble [2]: 4

insulin degludec [IDeg]
time to clinical steady state ([1]; once-daily IDeg 0.42 U/kg s.c.): 2 to 3 days | injection site reactions ([3]; during the trial, s.c. administration): No injection site reactions | treatment-emergent changes in clinical laboratory parameters, vital signs, physical examination or ECG ([3]; following subcutaneous administration): no significant treatment-emergent changes | confirmed hypoglycemic episodes [3, 5]: 22 episodes | subjects with confirmed hypoglycemic episodes [3, 5]: 13 subjects | duration of action [4]: exceeding 42 h | half-life ([4]; no reference given): > 24 h
